Our source for the Km and IC50 values is ChEMBL document CHEMBL1135118, “Aromatic farnesyl diphosphate analogues: vinyl triflate-mediated synthesis and preliminary enzymatic evaluation” (Bioorg Med Chem Lett, 2002).

Format in all cases: protein-complex assay
The test system of data set [1] is C/C(=C\COP(=O)(O)OP(=O)(O)O)CCc1ccc(-c2ccccc2)cc1. In words: Binding affinity for Farnesyltransferase. Put shortly:
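Continuous fluorimetric farnesylation assay with purified recombinant mammalian FTase and dansyl-GCVLS peptide as cosubstrate. FPP analogue or E,E-FPP supplied as a varied substrate in 52 mM Tris–HCl pH 7.0 with 5.8 mM DTT, MgCl₂, ZnCl₂ and 0.4% n-dodecyl-β-D-maltoside. Reaction started with enzyme; fluorescence (ex 350/em 486 nm) recorded for 300 s at 30 °C. Initial fluorescence rates were converted to velocities for Km.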

The target in data set [2] is T1, Protein farnesyltransferase (Homo sapiens, UniProt P49354+P49356). The experiment in a line: Inhibitory activity against mammalian protein-Farnesyltransferase at 10 uM.
The target of data set [3] is T1, Protein farnesyltransferase. In words: Inhibitory activity against mammalian protein-Farnesyltransferase. Put shortly:
(§1)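 Inhibition read in the continuous fluorescence assay with recombinant mammalian FTase and dansyl-GCVLS peptide at 30 °C for 300 s (ex 350/em 486 nm). Tris–HCl pH 7.0 buffer held DTT, MgCl₂, ZnCl₂ and 0.4% dodecyl maltoside. E,E-FPP was fixed while analogue amounts varied; farnesylation rate was measured for each.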

Data set [4] shares this target. The experiment in a line: Inhibitory activity against mammalian protein-farnesyltransferase. Put shortly: as §1

With “Protein farnesyltransferase (Homo sapiens) (from UniProt P49354+P49356)”, in data set [1], the Michaelis constant (Km) worked out at 0.8 µM.
As for `C/C(=C\COP(=O)(O)OP(=O)(O)O)CCc1ccccc1-c1ccccc1`, the IC50 in data set [2] was over 10 µM.
`C/C(=C\COP(=O)(O)OP(=O)(O)O)CCc1ccc2ccccc2c1` returned an IC50 in data set [3] of 5.4 µM. That is a single-digit micromolar value.
With `C/C(=C\COP(=O)(O)OP(=O)(O)O)COCc1ccc(C(=O)c2ccccc2)cc1`, in data set [4], the IC50 is 2300 nM.

As usually defined, the Km is the concentration of substrate that gives half-maximal velocity. A word on the IC50: it is the concentration that gives 50% inhibition. Higher therefore signals a need for much substance.
